Laboratory results from the RNAGym collection of RNA variant scans (doi:10.1126/science.aae0568).
Fewer inactive variants are shown than the library holds.

B1: tRNA (parent)
chain: GUUCCGUUGGCGUAAUGGUAACGCGUCUCCCUCCUAAGGAGAAGACUGCGGGUUCGAGUCCCGUACGGAACG

Variants of: B1
Assay: yeast fitness relative to wild type (ratio to wild type); higher = fitter; tRNA-Arg(CCU), competitive growth, 37 C, YPD
Outline: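 A pool of Saccharomyces cerevisiae strains, each with a tRNA-Arg(CCU) gene variant at the native genomic locus, was competed in YPD at 37°C for 24 hours across six parallel replicates. The variants had been chemically synthesised at a 3% per-site mutation rate over 69 sites, and gene amplicons before and after competition were read by 100-nucleotide paired-end sequencing. Darwinian fitness relative to wild type rested on changes in genotype frequencies. Genotypes required ≥ 100 starting reads, and estimates < 0.5 were set to 0.5.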

Going from GUUCCGUUGGCGUAAUGGUAACGCGUCUCCCUCCUGAGGAGAAGACUGCGGGUUUGAGUCCCGUACGGAACG [A36G C55U] to GUACCGUUGGCGUAAUGGUAACGCGCCUCCUUCCUAAGGAGAAGACUGCGGAUUCGAGUCCCGUACGGAACG [U3A U26C C31U G52A], the yeast fitness falls from 0.743 to at most 0.5.

Compared with GUUCCGUUGGCGUACUGGUAAGGCGUCUCCCUCCUAAGGAGACGACUGCAGGUUCGAGCCCCGUACGGAACG [A15C C22G A43C G50A U59C], GUUCCGUUGGCGUAAUGGUAACGCGUCUCCCUCCUAACGAGAAGGCUGCGGGUUCGAGUCCCGUACGGACCG [G38C A45G A70C] is higher in yeast fitness: at most 0.5 for the first, 0.548 for the second.

First: GUUCCGUUGGCGUAAUGGUAACGCGUCUCCCUCCUGAGGAGCAGACUGCGGGUUCGAGUCCCGUACGGAACG [A36G A42C]
Second: GUUCCAUUGGCGUAAUGGAGACACGUCUCCCUCCUAAGGAGAAGACUGCGGGUUCGAGUCCCGUACGGAACG [G6A U19A A20G G23A]
The yeast fitness of the first is higher: 0.976 for the first, at most 0.5 for the second.

GUUCCGUAGACGCUAUGGUAACGCGUGUCCCUCCUAAGGAGAAGACCGCGGGUUCGAGUCCAGUACGGAACG [U8A G10A U13C A14U C27G U47C C62A] and GUUCAGUCGGUGUAAUGAUAACGCGUCUCCAUCCUAUGGAGAAGACUGCGGGUUCGAGUCCCGUACCGAACG [C5A U8C C11U G18A C31A A37U G67C] cannot be ordered by yeast fitness: at most 0.5 for the first, at most 0.5 for the second.

First: GUUCCGUUGGCGUAAUGGUAACGCGUCUCCCUGCUAAGGAGAAGACUGCGGGUUCGAGUCCCGUACGGUACG [C33G A69U]
Second: GUGCCGGUGGCGUAAUGGUAAUGCGUCUCCCUCCUAAGGAGAAGACUGCGGGUUCGAGUGCCGUACGGAACG [U3G U7G C22U C60G]
The yeast fitness of the first is higher: 0.764 for the first, at most 0.5 for the second.

First: GUUCCGUCGGCGUAAUGGCAACGCGUCUCCCUCCUAAGGAGAAGACUGCGGGUUUGAGUCCCGUACGGAACG [U8C U19C C55U]
Second: GUUCCGUUGGCGUAAUGGUAACGCGUAUCCCGCCUAAGGAGAAGACUGCGGGUUCGAGUCCCGUACGGAACG [C27A U32G]
The yeast fitness of the first is lower: at most 0.5 for the first, 0.595 for the second.

Compared with GUCCCGUUGGGGUAAUGGUAACGCGUCUCCCUCCUAGGGAGAAGACUGCGGGUUCGAGUCCCGUACGGAACG [U3C C11G A37G], GUUCCGUUGGCGUAAUGGUAACGCGACUCCCUCCUAAGGAGACGACUGCGGUUUAGAGUCCCGUACGGAACG [U26A A43C G52U C55A] is lower in yeast fitness: 0.563 for the first, at most 0.5 for the second.

First: GUUCCGUUGGCGUAAAGGUUACGCGUCUCCCUCCUAAGGAGAAGACUGCGGGUUCGAGUCCCGUACGGAACG [U16A A20U]
Second: GUUCCGUUGGCGUAAUGGUGACGCGUCUCCGUCCUAAGGAGAAGACUGCGGGUUCGAGUCCCGCACGGAACG [A20G C31G U64C]
The yeast fitness of the first is higher: 0.855 for the first, 0.694 for the second.

GUUCCGAUGGCGUAAUGGUCACGCGUCUCCCUCCUAAGGAGAAGACUGCGGGUUCGAGUCCCGUACCGAACG [U7A A20C G67C] and GUUCCGUUGCCGUAAUGGUAACGCGACUCCCUCCUAAGGAGAAGACUGCGGGUUCGAGUCGCGUACGGACCG [G10C U26A C61G A70C] cannot be ordered by yeast fitness: at most 0.5 for the first, at most 0.5 for the second.

GUUCCGUUGACGUAAUGGUAACGCGUCUCCCUCCUAAGGACAAGACUGCGGGUUCGAGUCGCGUACGGAACG [G10A G41C C61G] and GUUACGUUGGCGUAAUGGUCACGCGUUUCCCUCCUAAGGAGAAGACUGGGGGUUCGAGUCCCGUACGGAACG [C4A A20C C27U C49G] cannot be ordered by yeast fitness: at most 0.5 for the first, at most 0.5 for the second.

GUUCCGUUGGCGUAGUGGUAAAGCGUCUUCCUCCUAAGGAGAAGACUGCGGGUCCGAGUCCCGUACGGAACG [A15G C22A C29U U54C] and GUUCCGUUGGCGUAAGGGUAACGCGUCUCCCUCCUAAGGAGAAGACAGCGGAUUCGAGUCCCGUACGGAACG [U16G U47A G52A] cannot be ordered by yeast fitness: at most 0.5 for the first, at most 0.5 for the second.

First: GUUCCGUUGGCGUUAUGGUAACGCGUCUCCCUCCUAAGGCGAAGACUGCGGGUUCGAGUCCCGUAAGGAACG [A14U A40C C66A]
Second: GUUCCGUUGGCGUAAUGGUAACGCGUCUGCCUCCUGAGGAGAAGACUGCGGGUUCGAGUCCCGUACGGAACG [C29G A36G]
The yeast fitness of the first is lower: at most 0.5 for the first, 0.548 for the second.

Going from GUUCCGUUAGCCUAAUGGUAAUGCGUCUCCCUCCUAAGGAGAAGACUGCGGGUUCGAGUCCCGUACGGAACG [G9A G12C C22U] to GUUCCGUUGGCGUAAUGGUGACGCGUCUCCCCCCUAAGGAGAAGACUGCGGGUUCGAGUCCCGUACCGAACG [A20G U32C G67C], the yeast fitness rises from 0.591 to 0.735.

GUUCCGUUGGCGUAUUGGUAAUGCGUCUCCCUGCUAAGGAGAAGACUGCAGGUUCGAGUCCCGUACGGAACG [A15U C22U C33G G50A] and GUUCCGUUGGCGUUAUGGUAACGCGUCUCGCUCCUAAGGAGAAGACUGCGCGUUCGAGUCCCGUACGGAACG [A14U C30G G51C] cannot be ordered by yeast fitness: at most 0.5 for the first, at most 0.5 for the second.

First: GUUCCGUUGGCGUAAUCGUACCGCGACUCCCUCCUAAGGAGAAGACUGCGGGUUCGAGUCCCGUACGGAACG [G17C A21C U26A]
Second: GUUCCGUUGGCGUAAUGGUAACGCGUCUCCCUCCUAAGGAGAAGACUGCGAGUUCGAGACCCGUACGGAACG [G51A U59A]
The yeast fitness of the first is lower: at most 0.5 for the first, 0.696 for the second.

Going from GUUACGUUGGCGUAAUGGUAACGCGUCUCCCUCCUAAGGAGAAGACUGCGGGUUCGCGUCGCGUACGGAACG [C4A A57C C61G] to GUUCCGUUGGCGUAAUGGUAACGCGUCUCCCUCCUGAGGAGAAGUCUGCGGGUUCGAGUCCCGUACGGAACG [A36G A45U], the yeast fitness rises from at most 0.5 to 1.04.

Compared with GUUCCGUUGGCGUAAUGGUCACGUGUCUCCCUCCUAAGGAGAAGACUGCGGGUUCGAGUCCCGUAUGGAACG [A20C C24U C66U], GUCCCGUUAGCGUAAUGGCAACGCGUCUCCCUCCUAAGGAGAAGACUGCGGGUUCGAGUCCCGUACGGAACG [U3C G9A U19C] is higher in yeast fitness: at most 0.5 for the first, 0.816 for the second.

GUUCCGUUGGCGUAAUGGUAACGCGUCUCACUCCUAAGGAGAAGACUGCGGAUUCGUGUCCCGUACGGAACG [C30A G52A A57U] and GUCCCGUUGGCGUAAUGGUAACGCGUCUCCCUCCUAAGGAGAACACUGCGGGUUCGAGACCCGUACGGAACG [U3C G44C U59A] cannot be ordered by yeast fitness: at most 0.5 for the first, at most 0.5 for the second.

Variant GUUCCGUCGGCGUAAUGGUAACGCGUCUCACUCCUAAGAAGAAGACAGCGGGUUCGAGUCCCCUACGGAACG [U8C C30A G39A U47A G63C] has a yeast fitness of at most 0.5.
